The results in this text go back to ChEMBL document CHEMBL4038310, “Scaffold Hopping and Optimization of Maleimide Based Porcupine Inhibitors” (J Med Chem, 2017).

The nature of data set [1]: Thermodynamic solubility of compound at pH 7.4. Conditions: buffer, read-out: Therm_solubility. The format is physicochemical.
Data set [2] in a line: Tmax in CD1 mouse at 5 mg/kg administered as single dose via oral gavage after 24 hrs by LC/MS analysis. In kind it is ADME, organism-based. Conditions: in vivo. A digest of the protocol: (§1)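 Female CD-1 mice, 6-8 weeks, 26 ± 3 g; single oral gavage dose of 5 mg/kg; three mice per time point. Sampling by cardiac puncture after CO2 euthanasia at pre-dose and from 5 or 10 min up to 24 h into K3EDTA. Plasma was extracted with acetonitrile/formic acid, carbamazepine internal standard, and analysed by LC-MS/MS (ESI+, MRM). Parameters were derived non-compartmentally.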

A short description of data set [3]: Thermodynamic solubility of compound at pH 4. The conditions noted are these: buffer, read-out: Therm_solubility. The format is physicochemical.
Data set [4] in a line: Cmax in CD1 mouse at 5 mg/kg administered as single dose via oral gavage after 24 hrs by LC/MS analysis. The conditions noted are these: in vivo. Also on record: dose 5 mg/kg, route oral. The format is ADME, organism-based. A digest of the protocol: as §1
Data set [5] deals with Mus musculus. As to the kind of experiment: Bioavailability in CD1 mouse at 1 mg/kg, iv administered as single dose after 24 hrs by LC/MS analysis. The conditions noted are these: in vivo. The format is ADME, organism-based. A digest of the protocol: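 Female CD-1 mice received a single 1 mg/kg tail-vein dose, with three mice per time point and plasma sampled up to 24 h. Quantitation was by LC-MS/MS against standards in blank mouse plasma. Absolute oral F = (AUC0-inf po/AUC0-inf iv) × (dose iv/dose po) × 100, using the 5 mg/kg oral gavage arm.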

Data set [6] is described as follows: Cmax in Sprague-Dawley rat at 10 mg/kg, po. The conditions noted are these: in vivo. Details: dose 10 mg/kg, route oral. In kind it is ADME, organism-based. A digest of the protocol: (§2)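 Male Sprague Dawley rats received a single oral dose of 10 mg/kg. A plasma concentration-time profile was obtained, and PK parameters were calculated by the non-compartmental method.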

Data set [7] can be described thus: AUC in Sprague-Dawley rat at 10 mg/kg, po. The format is ADME, organism-based. Conditions: in vivo. A digest of the protocol: as §2
Data set [8] can be described thus: Bioavailability in Sprague-Dawley rat plasma at 2 mg/kg, iv. The format is ADME, organism-based. A digest of the protocol:
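Male Sprague Dawley rats were given a 2 mg/kg intravenous dose and compared with a 10 mg/kg oral dose. Absolute F = (AUC0-inf po/AUC0-inf iv) × (dose iv/dose po) × 100.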

≈ marks a conversion by molar mass, not a printed value. Some results are limits rather than exact numbers.

`Cc1ccc(-c2ccc(NC(=O)CN3CCCC4=C3C(=O)N(C)C4=O)nn2)cn1`: the solubility thermodynamic in data set [1] was 35.5 µg/mL (≈ 90.5 µM); in data set [3] it was above 194 µg/mL. Also, the Tmax in data set [2] came out at 10.2 min. The Cmax in data set [4] stood at 1050 ng/mL.
Take `CN1C(=O)C2=C(C1=O)N(CC(=O)Nc1ccc(-c3nccs3)cc1)CCC2`: the solubility thermodynamic was 1.26 to 1.3 µg/mL (≈ 3.29 to 3.4 µM) in data set [1] and 1.1 µg/mL (≈ 2.88 µM) in data set [3].
Turning to `CN1C(=O)c2cccc(CC(=O)Nc3ccc(-c4nccs4)cc3)c2C1=O`, the solubility thermodynamic in data set [1] was found to be 0.42 µg/mL (≈ 1.11 µM).
Regarding `Cc1ccc(-c2ccc(NC(=O)CN3CCCC4=C3C(=O)N(C3CC3)C4=O)nn2)cn1`, the solubility thermodynamic in data set [1] is 11.1 µg/mL (≈ 26.5 µM); in data set [3] it was above 41 µg/mL. The Tmax in data set [2] stood at 30 min. Besides, in data set [4], the Cmax came out at 1190 ng/mL.
Regarding `CN1C(=O)C2=C(C1=O)N(CC(=O)Nc1ccc(-c3cccnc3)nc1)CCC2`, the solubility thermodynamic in data set [1] came out at 13 µg/mL (≈ 34.6 µM).
In the case of `CN1C(=O)C2=C(C1=O)N(CC(=O)Nc1ccc(-c3cccnc3)nn1)CCC2`, the results for the solubility thermodynamic in data set [1] and in data set [3] were 9.5 µg/mL (≈ 25.1 µM) and 13.9 µg/mL (≈ 36.7 µM), respectively. In addition, the Tmax in data set [2] stood at 120 min. The compound also showed a Cmax in data set [4] of 759 ng/mL.
The compound `O=C(CN1CCCC2=C1C(=O)N(C1CC1)C2=O)Nc1ccc(-c2cccnc2)nn1` came in with a F in data set [5] of 100%. For the same compound, the solubility thermodynamic in data set [1] was found to be 60 µg/mL (≈ 148 µM); in data set [3], 141 µg/mL (≈ 349 µM). For the same compound, the Cmax in data set [6] turned out to be 17300 ng/mL; in data set [4] it was 4030 ng/mL. For the same compound, in data set [2], the time to peak (Tmax) worked out at 30 min. The same compound registered an AUC in data set [7] of 81200 ng·h/mL. This compound displayed a bioavailability in data set [8] of 81%.
For the compound `CN1C(=O)C2=C(C1=O)N(CC(=O)Nc1ccc(-c3ccccc3)cn1)CCC2`, the solubility thermodynamic in data set [1] came to 0.24 µg/mL (≈ 0.638 µM).
Turning to `O=C(CN1CCCC2=C1C(=O)N(C1CC1)C2=O)Nc1ccc(-c2cncc(F)c2)nn1`, the values for the solubility thermodynamic in data set [1] and in data set [3] were 14.9 µg/mL (≈ 35.3 µM) and 13.8 µg/mL (≈ 32.7 µM), respectively. The Tmax in data set [2] was determined as 30 min. The maximum concentration (Cmax) in data set [4] was found to be 3290 ng/mL.
For `CN1C(=O)C2=C(C1=O)N(CC(=O)Nc1ccc(-c3cncc(F)c3)nn1)CCC2`, in that order: 41 µg/mL (≈ 103 µM), 82 µg/mL (≈ 207 µM), 120 min and 845 ng/mL.
Take `CN1C(=O)C2=C(C1=O)N(CC(=O)Nc1ccc(-c3ccccc3)nc1)CCC2`: the solubility thermodynamic in data set [1] turned out to be 0.75 µg/mL (≈ 1.99 µM).
Same read-out and setting: the value for `CN1C(=O)C2=C(C1=O)N(CC(=O)Nc1ccc(-c3ccccc3)nn1)CCC2` was 3.34 µg/mL (≈ 8.85 µM); that for `CN1C(=O)C2=C(C1=O)N(CC(=O)Nc1ccc(-c3ccccc3)cc1)CCC2` was 2.1 µg/mL (≈ 5.59 µM).

By Tmax is commonly meant the time from dosing to the highest level. In general, Cmax refers to the peak of the concentration-time curve. As usually defined, the AUC is the area under the concentration-time curve, a measure of exposure. The low end stands for less exposure, the high end for more exposure. What is called bioavailability is the share of a dose that reaches the circulation, judged against a reference dose that is usually intravenous. Read a low bioavailability as poor availability.
